# In ChEMBL document CHEMBL3244381, “Tetramisole analogues as inhibitors of alkaline phosphatase, an enzyme involved in the resistance of neoplastic cells to 6-thiopurines” (J Med Chem, 1977):
# Activity calls are given as the source filed them. No cut-off for these calls is given here.
# Target: T1, Alkaline phosphatase, tissue-nonspecific isozyme (Mus musculus, UniProt P09242)
# T1 sequence (P09242 whole entry): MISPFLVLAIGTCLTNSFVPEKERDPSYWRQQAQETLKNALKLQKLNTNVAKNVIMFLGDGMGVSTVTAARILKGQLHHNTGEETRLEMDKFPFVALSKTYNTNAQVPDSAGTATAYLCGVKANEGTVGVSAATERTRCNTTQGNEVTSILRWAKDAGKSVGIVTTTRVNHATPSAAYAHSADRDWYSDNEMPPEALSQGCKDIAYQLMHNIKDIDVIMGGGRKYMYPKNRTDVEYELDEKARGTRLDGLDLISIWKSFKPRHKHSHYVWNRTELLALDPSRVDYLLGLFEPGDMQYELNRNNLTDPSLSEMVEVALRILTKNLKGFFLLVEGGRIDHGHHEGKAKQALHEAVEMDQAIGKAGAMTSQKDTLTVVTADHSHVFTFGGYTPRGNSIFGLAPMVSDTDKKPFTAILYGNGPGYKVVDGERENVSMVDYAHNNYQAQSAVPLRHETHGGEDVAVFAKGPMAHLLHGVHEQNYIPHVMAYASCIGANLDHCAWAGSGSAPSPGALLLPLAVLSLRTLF
# Experiment: Inhibition of alkaline phosphatase in mouse Sarcoma 180/TG cells
# Format: cell-based
# Details: read-out: I50
# In short: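 Partially purified particulate-bound alkaline phosphatase from Sarcoma 180/TG ascites cells (4360 units/mL); compounds tested as oxalate salts; IC50 taken as the concentration cutting observed enzyme activity by 50%.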
row,SMILES,IC50 [µM]
1,Brc1ccc([C@H]2CN3CCSC3=N2)cc1.O=C(O)C(=O)O,1.8
2,C1=CN2CC(c3ccccc3)N=C2S1 (racemic),45
3,Brc1ccc(C2CN3C=CSC3=N2)cc1 (racemic),1.3
4,O=[N+]([O-])c1ccc(C2CN3C=CSC3=N2)cc1 (racemic),8.3
5,Cc1ccc(C2CN3C=CSC3=N2)cc1C (racemic),11
6,Cc1ccc(C2CN3C=CSC3=N2)cc1 (racemic),6.6
7,Brc1cccc(C2CN3C=CSC3=N2)c1 (racemic),2
8,C1=CN2CC(c3ccc4ccccc4c3)N=C2S1 (racemic),1
9,C1=CN2CC(c3cccs3)N=C2S1 (racemic),50
10,c1ccc(C2CN3CCSC3=N2)cc1 (racemic),38
11,Brc1ccc(C2CN3CCSC3=N2)cc1 (racemic),2.6
12,Clc1ccc(C2CN3CCSC3=N2)cc1 (racemic),4.5
13,Fc1ccc(C2CN3CCSC3=N2)cc1 (racemic),16
14,Cc1ccc(C2CN3CCSC3=N2)cc1 (racemic),8.1
15,Cc1cccc(C2CN3CCSC3=N2)c1 (racemic),40
16,O=[N+]([O-])c1cccc(C2CN3CCSC3=N2)c1 (racemic),38
17,c1ccc2cc(C3CN4CCSC4=N3)ccc2c1 (racemic),9

# Test system: not listed separately
# Experiment: Ratio of growth inhibition of mouse Sarcoma 180/TG cells in presence of […] to growth inhibition of mouse Sarcoma 180/TG cells in absence of […] at 10 uM after 96 hrs
# Format: functional
# Details: not given
# In short: (§1)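 Log-phase Sarcoma 180/TG cells were seeded at 10^4 cells/mL in Fischer's medium with 10% horse serum at 37 °C. They were given the oxalate salt with or without 6-thioguanine (10^-6 M) for 96 h, and cell number/mL was counted. Ratio = cell count with 6-thioguanine / count without × 100.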
row,SMILES,Ratio
1,Brc1ccc([C@H]2CN3CCSC3=N2)cc1.O=C(O)C(=O)O,69

# Test system: not listed separately
# Experiment: Ratio of growth inhibition of mouse Sarcoma 180/TG cells in presence of […] to growth inhibition of mouse Sarcoma 180/TG cells in absence of […] at 50 uM after 96 hrs
# Format: functional
# Details: not given
# In short: as §1
row,SMILES,Ratio
1,Brc1ccc([C@H]2CN3CCSC3=N2)cc1.O=C(O)C(=O)O,66

# Test system: not listed separately
# Experiment: Ratio of growth inhibition of mouse Sarcoma 180/TG cells in presence of […] to growth inhibition of mouse Sarcoma 180/TG cells in absence of […] at 100 uM after 96 hrs
# Format: functional
# Details: not given
# In short: as §1
row,SMILES,Ratio
1,Brc1ccc([C@H]2CN3CCSC3=N2)cc1.O=C(O)C(=O)O,49

# Target: T2, Alkaline phosphatase, tissue-nonspecific isozyme (Mus musculus) (UniProt P09242)
# T2 sequence (whole entry): T1 sequence (P09242 whole entry)
# Experiment: Inhibition of alkaline phosphatase in mouse Sarcoma 180/TG cells up to 5 x 10^-4 M
# Format: cell-based
# Details: not given
# In short: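 Particulate-bound alkaline phosphatase, partially purified from Sarcoma 180/TG ascites cells (4360 units/mL), exposed to oxalate salts at concentrations up to at least 5 x 10^-4 M and checked for significant inhibition.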
row,SMILES,inhibition
1,CC(=O)/N=C1\SCCN1CC(=O)c1ccc2ccccc2c1,inactive
2,CC(=O)/N=C1\SCCN1CC(=O)c1cccc(C)c1,inactive
3,CC(=O)/N=c1\sccn1CC(=O)c1ccc(Br)cc1,inactive
4,CC(=O)/N=c1\sccn1CC(=O)c1ccc(C)c(C)c1,inactive
5,CC(=O)/N=c1\sccn1CC(=O)c1ccc(C)cc1,inactive
6,CC(=O)/N=c1\sccn1CC(=O)c1ccc([N+](=O)[O-])cc1,inactive
7,CC(=O)/N=c1\sccn1CC(=O)c1ccc2ccccc2c1,inactive
8,CSc1nc(-c2ccccc2)c[nH]1,inactive
9,CSc1nc(-c2ccccc2)cn1CCO,inactive
10,Cc1ccc(C(=O)Cn2ccsc2=N)cc1,inactive
11,Cc1cccc(C(=O)CN2CCSC2=N)c1,inactive
12,N=C1SCCN1CC(=O)c1ccc2ccccc2c1,inactive
13,N=c1sccn1CC(=O)c1ccc(Br)cc1,inactive
14,N=c1sccn1CC(=O)c1ccc([N+](=O)[O-])cc1,inactive
15,N=c1sccn1CC(=O)c1ccc2ccccc2c1,inactive
16,CC(=O)/N=C1\SCCN1CC(O)c1ccc2ccccc2c1 (racemic),inactive
17,CC(=O)/N=C1\SCCN1CC(O)c1cccc(C)c1 (racemic),inactive
18,CC(=O)/N=c1\sccn1CC(O)c1ccc(Br)cc1 (racemic),inactive
19,CC(=O)/N=c1\sccn1CC(O)c1ccc(C)c(C)c1 (racemic),inactive
20,CC(=O)/N=c1\sccn1CC(O)c1ccc(C)cc1 (racemic),inactive
21,CC(=O)/N=c1\sccn1CC(O)c1ccc([N+](=O)[O-])cc1 (racemic),inactive
22,CC(=O)/N=c1\sccn1CC(O)c1ccc2ccccc2c1 (racemic),inactive
